From PubChem
UBC13 inh = UBC13 polyubiquitin chain formation inhibitors, primary screen, biochemical, TR-FRET, uHTS; actives 0.47% (n = 330,000); Ubiquitin-conjugating enzyme E2 N (Homo sapiens), P61088; inhibition, % at 20 µM; in the data active means inhibition above about 45%, passing the limit was not always enough
Apaf1 inhib = inhibitors of human Apaf-1 apoptosome, primary screen, biochemical, DEVD-Rh110 fluorescence, uHTS. Apoptotic protease-activating factor 1 (Homo sapiens), O14727. reconstituted apoptosome caspase-3 activity. inhibition, % at 20 µM. actives 0.71% (n = 330,000). AID 489030, 2010; active means inhibition of at least 40% at 20 µM;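 further: plate controls were DMSO wells for no effect and DEVD-CHO caspase inhibitor wells for full effect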
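Assay system – apoptosome proteins · Medium – Hepes buffer, pH 7.5 · Also added – cytochrome c with DEVD-Rh110 · Timing – 30 min compound preincubation, 50 min activation, room temperature · Detection – Rh110 fluorescence, excitation 480 nm, emission 540 nm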
MEKK2mut PB1 HTS = MEK5 binding signal on mutant MEKK2 PB1, primary screen, biochemical, multiplex bead flow cytometry, Alexa488-MEK5 | AID 1530, 2009 | percent response, % at 10 µM | Alexa488-MEK5 binding to MEKK2 mutant | actives 0.35% (n = 290,000); in the data active means percent response above about 24%, passing the limit was not always enough
PREPL inh = PREPL enzyme inhibitors, primary screen, biochemical, fluorescence polarization. recombinant PREPL, fluorescence polarization activity-based probe. AID 2751, 2010. actives 0.68% (n = 320,000). inhibition, % at 5.96 µM; in the data active means inhibition above about 43%;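 further: 0% = enzyme with DMSO and 100% = wells lacking enzyme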
Target sequence (Q4J6C6 whole entry, looked up): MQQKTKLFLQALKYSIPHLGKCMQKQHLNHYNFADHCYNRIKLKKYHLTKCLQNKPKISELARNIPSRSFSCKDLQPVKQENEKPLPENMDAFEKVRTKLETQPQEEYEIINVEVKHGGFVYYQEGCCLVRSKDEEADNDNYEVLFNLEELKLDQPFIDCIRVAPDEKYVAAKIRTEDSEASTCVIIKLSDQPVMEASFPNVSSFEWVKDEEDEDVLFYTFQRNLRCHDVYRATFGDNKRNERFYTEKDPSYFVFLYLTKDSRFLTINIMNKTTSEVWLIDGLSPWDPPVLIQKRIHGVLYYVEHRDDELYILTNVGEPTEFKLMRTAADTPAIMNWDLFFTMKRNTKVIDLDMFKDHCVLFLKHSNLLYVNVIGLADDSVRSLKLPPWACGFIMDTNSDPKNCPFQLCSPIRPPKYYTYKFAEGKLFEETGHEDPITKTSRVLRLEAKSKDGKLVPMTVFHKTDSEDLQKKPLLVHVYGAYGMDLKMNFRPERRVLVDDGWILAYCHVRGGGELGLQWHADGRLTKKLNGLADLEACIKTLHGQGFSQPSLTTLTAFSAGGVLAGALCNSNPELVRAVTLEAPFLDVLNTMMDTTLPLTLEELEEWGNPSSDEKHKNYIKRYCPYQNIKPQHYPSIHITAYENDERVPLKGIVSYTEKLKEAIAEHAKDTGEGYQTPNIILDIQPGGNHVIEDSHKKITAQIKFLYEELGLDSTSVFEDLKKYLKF
MEKK3 PB1 HTS = modulators of MEKK3-MEK5 PB1 binding, primary screen, biochemical, wildtype MEKK3, multiplex bead flow cytometry, Alexa488-MEK5; Mitogen-activated protein kinase kinase kinase 3 (Homo sapiens), Q99759; actives 1.4% (n = 290,000); bead-based flow cytometry, Alexa488-MEK5 binding to MEKK3; actives lie on both sides; 0 = blocked by unlabeled MEK5, 100 = vehicle; AID 1529, 2009; binding response (% of control), % at 10 µM;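 active means binding response more than 3 SD above or below the average of its plate-row segment, actives on both sides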;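 further: Alexa488 bead fluorescence after subtracting the streptavidin-only scavenger bead signal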
MEKK2 WT-MEK5 = modulators of MEK5 binding to wildtype MEKK2, primary screen, biochemical, multiplex bead flow cytometry, Alexa488-MEK5. Alexa488-MEK5 binding to MEKK2 WT; actives lie on both sides. Mitogen-activated protein kinase kinase kinase 2 (Homo sapiens), Q9Y2U5. actives 1.1% (n = 290,000). binding response (% of control), % at 10 µM; in the data active means binding response below about 67% or above about 130%
MEKK2wt confirm = modulators of MEK5 binding to wildtype MEKK2, confirmation, biochemical, single concentration, multiplex bead flow cytometry | shares compounds with MEKK3 PB1 HTS | Alexa488-MEK5 binding to MEKK2 WT; actives lie on both sides | binding response (% of control), % at 10 µM | actives 2.4% (n = 5,900) | AID 1892, 2009; in the data active means binding response below about 16% or above about 210%; inactive means in between
MEKK2mut confirm = mutant MEKK2 PB1-MEK5 binding signal retest – biochemical, single concentration, multiplex bead flow cytometry, confirmation; AID 1893, 2009; Alexa488-MEK5 binding to MEKK2 mutant; actives 2% (n = 5,900); percent response, % at 10 µM; shares compounds with MEKK3 PB1 HTS; in the data active means percent response mostly above about 71%, no sharp cut-off; inactive means mostly below about 38%;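 further: higher means compound restores mutant binding toward wildtype level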
MEKK3-MEK5 inh = MEKK3 wild-type PB1 binding to MEK5, inhibitors, confirmation, biochemical, bead multiplex flow cytometry, single concentration, wildtype | Alexa488-MEK5 binding to MEKK3; active compounds read low | shares compounds with MEKK3 PB1 HTS | binding response (% of control), % at 10 µM | actives 1.8% (n = 5,900);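 active means binding response below 72% of control, or above a set upper limit, though filed actives all read lower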;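 further: 100% = DMSO only wells and 0% = binding blocked by excess unlabeled MEK5; lower values mean stronger disruption of MEK5 binding to MEKK3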
The depositor's hits bear a star; x = no result shown; [ ] = another dose, or the depositor's remark. Most compounds without a hit are left out; they make up all but 3.1% or so of the library.

SMILES | UBC13 inh | Apaf1 inhib | MEKK2mut PB1 HTS | PREPL inh | MEKK3 PB1 HTS | MEKK2 WT-MEK5 | MEKK2wt confirm | MEKK2mut confirm | MEKK3-MEK5 inh
CC(C)Nc1nc(NC(C)C)nc(Oc2ccc(/C=N/O)cc2)n1 | 1.5 | 6.0 | 7.0 | -10.3 | 124.0* | 94.0 | 92.0 | -8.0 | 94.0
O=S(=O)(c1ccccc1)[C@@]1(c2ccccc2)C[C@@H]2ON=C(c3cccc(-c4ccccc4)c3)[C@@H]2C1 | -20.0 | 4.8 | x | 0.5 | x | x | x | x | x
COC(=O)CCC(=O)OC1(C)C(=O)C=C2C=C(C3CC3)N(C(CO)CO)C=C2C1=O (centres undefined) | -79.7 | 32.9 | 3.0 | 3.5 | 124.0 | 151.0* | 104.0 | 2.0 | 101.0
CC(C)(C)NC(=O)CN(C(=O)c1snc(C(=O)NC2CCCCC2)c1N)c1ccc(F)cc1 | 10.4 | 10.1 | -4.0 | -1.8 | 103.0 | 92.0 | x | x | x
Cc1ccc2sc(N(CCCN(C)C)C(=O)CN3C(=O)c4ccccc4C3=O)nc2c1C | 24.6 | 2.6 | 33.0 | 32.9 | 106.0 | 150.0* | 132.0 | 13.0 | 101.0
COc1ccc(N2CCN(C(=O)CSc3ccc([N+](=O)[O-])cc3)CC2)cc1 | -11.9 | -2.0 | -3.0 | 25.1 | 90.0 | 87.0 | x | x | x
CC[C@H](C)[C@@H]1NC(=O)c2cc([N+](=O)[O-])cc(F)c2NCCCC[C@@H](C(N)=O)NC(=O)[C@H](CC(N)=O)NC1=O | -5.9 | -2.5 | 2.0 | 1.6 | 108.0 | 100.0 | x | x | x
COc1cc(C(=O)N(C)CC(=O)Nc2cccc(F)c2)ccc1OCc1ccccc1 | -3.4 | 18.5 | x | 8.0 | x | x | x | x | x
CCOC(=O)c1ccc(NC(=O)COc2ccc(CNCCO)cc2OCC)cc1 | 6.0 | -7.9 | -3.0 | -5.2 | 87.0 | 95.0 | x | x | x
CCOc1ncccc1C(=O)Nc1cc2c(cc1Br)OCCO2 | 2.3 | 9.4 | x | 20.0 | x | x | x | x | x
CN(C)C(=O)C(CCN1CCC(O)(c2ccc(Cl)cc2)CC1)(c1ccccc1)c1ccccc1 | 36.3 | 25.5 | 12.0 | 28.1 | 116.0 | 150.0* | 123.0 | 7.0 | 103.0
O=C(N=C1SC2CS(=O)(=O)CC2N1c1cccc(Cl)c1Cl)C1CC1 (centres undefined) | 6.6 | -5.7 | 1.0 | -8.4 | 101.0 | 101.0 | x | x | x
CCCOCCOC(=O)C1=C(C)NC(=O)NC1c1cc(Cl)c(O)c(OC)c1 (centres undefined) | -7.1 | -0.8 | -28.0 | 15.2 | 1.0*[inhibitor] | -2.0*[inhibitor] | 104.0 | 3.0 | 105.0
COc1ccc(S(=O)(=O)N2CCC(C(=O)N3CCCCC3)CC2)cc1OC | -2.0 | -0.4 | 6.0 | 1.4 | 130.0* | 121.0 | 98.0 | 9.0 | 102.0
COc1ccc(Cn2c(-c3ccco3)nc3c(c(=O)c4ccccc4n3C)c2=O)cc1 | 9.5 | -0.9 | 28.0 | -5.3 | 136.0* | 108.0 | 101.0 | 6.0 | 106.0
O=C(Nc1ccccc1N1CCOCC1)c1ccc(Cl)nc1 | 5.2 | -4.6 | 1.0 | 8.7 | 72.0*[inhibitor] | 86.0 | 101.0 | -2.0 | 100.0
CC(=O)c1ccc(N2CCN(S(=O)(=O)c3c(C(=O)N4CCCC4)c(C)n(C)c3C)CC2)cc1 | -7.6 | -12.0 | 1.0 | 6.9 | 102.0 | 103.0 | x | x | x
COc1ccc(CNC(=S)Nc2ccccc2)cc1 | 1.5 | 2.0 | 18.0 | 11.9 | 103.0 | 100.0 | x | x | x
Cc1occc1C(=O)NNC(=O)c1ccccc1F | -3.7 | 7.2 | 0.0 | 19.9 | 97.0 | 100.0 | x | x | x
Cc1ccc(C)c(N2CCN(C(=O)c3ccc(Cn4c(=O)[nH]c5ccccc5c4=O)cc3)CC2)c1 | -4.6 | 37.4 | -6.0 | -14.2 | 97.0 | 87.0 | x | x | x
Cn1c(NC(=O)C[n+]2cc(-c3ccccc3)n3c2CCC3)cc(=O)n(C)c1=O | 7.9 | -2.8 | 7.0 | 11.2 | 91.0 | 97.0 | x | x | x
CCN1C(=O)[C@H]2[C@@H](c3ccc(-c4cccc(Cl)c4)cc3)N[C@@](C)(C(=O)OC)[C@H]2C1=O | 11.6 | 22.2 | x | -13.5 | x | x | x | x | x
NC(=O)c1cc([N+](=O)[O-])ccc1NCC1CCCCC1 | 7.5 | 17.7 | x | -4.9 | x | x | x | x | x
C1=C(CCNc2ncnc3c2[nH]c2ccccc23)CCCC1 | x | x | 26.0 | 34.2 | 95.0 | 143.0* | 140.0 | 20.0 | 107.0
COc1ccc(/C=C/C(=O)NCC(=O)N/N=C/c2cc(Br)ccc2OC)cc1 | -10.4 | 6.7 | 91.0* | -2.5 | 101.0 | 105.0 | 94.0 | -3.0 | 96.0
SMILES | UBC13 inh | Apaf1 inhib | MEKK2mut PB1 HTS | PREPL inh | MEKK3 PB1 HTS | MEKK2 WT-MEK5 | MEKK2wt confirm | MEKK2mut confirm | MEKK3-MEK5 inh
Cc1ccc(N2CCN(C3=NC(=O)/C(=C\c4cn[nH]c4-c4ccccc4)S3)CC2)cc1 | -18.7 | 14.9 | 0.0 | 28.5 | 135.0* | 103.0 | 98.0 | -1.0 | 98.0
O=[N+]([O-])c1ccc(N/N=C/c2c[nH]c3ccccc23)cc1 | -171.3 | 25.4 | 10.0 | 14.6 | 102.0 | 104.0 | x | x | x
Cc1cccc(NC(=O)c2ccc(S(=O)(=O)C(F)F)cc2)c1C | 2.4 | 9.0 | -1.0 | 0.9 | 137.0* | 103.0 | 109.0 | 0.0 | 104.0
CC1(C)CC(=O)c2cc(OCC(=O)NCCCN3CCN(c4ccc(F)cc4)CC3)ccc2O1 | 23.8 | 0.2 | 20.0 | 10.9 | 109.0 | 144.0* | 122.0 | 11.0 | 101.0
C/C(=N\NC(=O)Cc1c(C)[nH][nH]c1=O)c1cccc(Br)c1 | 10.8 | -26.0 | -12.0 | 11.5 | 49.0*[inhibitor] | 50.0 | 98.0 | -6.0 | 100.0
Cc1oc(-c2ccccc2Cl)nc1Cn1cccc1C1=NC(c2ccccc2)CO1 (centres undefined) | 3.5 | 20.7 | -13.0 | -31.9 | 19.0*[inhibitor] | 29.0*[inhibitor] | 103.0 | -1.0 | 103.0
O=C(C1CC=CCC1)N1CCN(S(=O)(=O)c2ccc(F)cc2)CC1 (centres undefined) | -3.4 | 9.6 | x | x | x | x | x | x | x
CCCn1c(SCC(=O)Nc2sc(C)c(C)c2C#N)nnc1C(C)C | 0.9 | 7.2 | 6.0 | -0.1 | 124.0* | 116.0 | 104.0 | 5.0 | 105.0
Cc1oc(-c2ccccc2Cl)nc1CN1CCCC1c1ccc(F)cc1 (centres undefined) | 9.0 | -0.4 | 2.0 | -0.5 | 102.0 | 113.0 | x | x | x
